Legend:
Format in all cases: functional
Rattus norvegicus = assay: Antiinflammatory activity in rat paw edema model assessed as inhibition of carrageenan-induced paw edema at 20 mg/kg, po administered 30 mins prior to carrageenan challenge measured after 4 hrs relative to vehicle-treated control
Summary of the method: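 Male Sprague–Dawley rats (150–170 g, 5 weeks old); compound dissolved in 0.5% CMC-Na and given orally 30 min before subplantar injection of 0.1 mL 1% carrageenan suspension in saline into the right hind paw, with saline injected into the left. Paw volume read by plethysmometer at 0 h and up to 6 h; n = 6.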

Mus musculus = assay: Antiinflammatory activity in ICR mouse ear edema model assessed as inhibition of TPA-induced ear edema at 20 mg/kg, po administered 30 mins prior to TPA challenge measured after 4 hrs relative to vehicle-treated control
Summary of the method: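 ICR mice (male, 18−20 g, 5 weeks old) dosed orally 30 min before TPA (1.0 μg in 20 μL acetone) was applied to inner and outer surfaces of the right ear. Killed by cervical dislocation after 4 h. Edema taken as the weight of a 5 mm punch biopsy of the right ear over the left. Ear homogenates were Western blotted for iNOS, COX-2 and IL-1β.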

RAW264.7 [1] = assay: Antiinflammatory activity in mouse RAW264.7 cells assessed as inhibition of LPS-induced PGE2 production at 20 uM administered 1 hr prior to LPS challenge measured after 20 hrs by EIA relative to control
Summary of the method: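 RAW 264.7 cells plated at 3 × 10^5 cells/mL, pretreated with compound for 1 h, then stimulated with 1 μg/mL LPS for 20 h. PGE2 in the supernatant was measured by immunoassay kit. Mean ± SD of triplicates.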

RAW264.7 [2] = assay: Antiinflammatory activity in mouse RAW264.7 cells assessed as inhibition of LPS-induced nitric oxide production at 50 uM after 20 hrs by Griess assay relative to control; conditions: RAW264.7, 20 h
Summary of the method: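 Positive-control run in the same LPS (1 μg/mL, 20 h) RAW 264.7 system. Nitrite was quantified by Griess reaction at 540 nm against a sodium nitrite standard curve. Inhibition expressed relative to vehicle control.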

## COc1ccc2c(c1)c(CC(=O)O)c(C)n2C(=O)c1ccc(Cl)cc1 [INDOMETHACIN]
Rattus norvegicus
  inhibition in vivo at 20 mg/kg: 51%
Mus musculus
  inhibition in vivo at 20 mg/kg: 53%

## Cc1ccc(-c2cc(C(F)(F)F)nn2-c2ccc(S(N)(=O)=O)cc2)cc1 [CELECOXIB]
RAW264.7 [1]
  inhibition (INH): 81%

## CNC(=N)NCCC[C@H](N)C(=O)O [TILARGININE]
RAW264.7 [2]
  inhibition at 50 µM: 74%

Reference: ChEMBL document CHEMBL3259611, “Suppression of inflammatory responses by handelin, a guaianolide dimer from Chrysanthemum boreale, via downregulation of NF-κB signaling and pro-inflammatory cytokine production” (J Nat Prod, 2014)
